# “And” between values parts separate entries of the source, which are not always exact repeats. Equal entries are not always repeated. “Also recorded” adds a separate entry of the source. Where two headings read alike, the source gives them in different places.
# How the values were obtained:
# [1] = target: TmP4; conditions: read-out: Upper limit of Kd for the TmP4–TNP-ATP binding interaction; previous work; ref [2]; cited from earlier work
# [2] = target: T1, TmP4 (isolated P4 domain of T. maritima CheA, monomer) (Thermotoga maritima, UniProt Q56310); experiment: Fluorescence-monitored TNP-ATP binding titrations with TmP4; conditions: 4 °C, Mg2+; λex 520 nm, emission 530–600 nm
# T1 sequence (Q56310 356-540): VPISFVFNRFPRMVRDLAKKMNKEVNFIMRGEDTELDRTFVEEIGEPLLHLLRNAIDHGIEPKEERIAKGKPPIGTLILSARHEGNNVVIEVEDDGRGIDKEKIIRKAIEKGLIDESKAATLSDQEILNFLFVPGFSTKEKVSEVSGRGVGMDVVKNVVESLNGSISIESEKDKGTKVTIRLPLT
# [3] = target: T2, TmCheA dimer (full-length T. maritima CheA) (Thermotoga maritima, UniProt Q56310); type: binding; conditions: 4 °C
# T2 sequence (Q56310 1-671): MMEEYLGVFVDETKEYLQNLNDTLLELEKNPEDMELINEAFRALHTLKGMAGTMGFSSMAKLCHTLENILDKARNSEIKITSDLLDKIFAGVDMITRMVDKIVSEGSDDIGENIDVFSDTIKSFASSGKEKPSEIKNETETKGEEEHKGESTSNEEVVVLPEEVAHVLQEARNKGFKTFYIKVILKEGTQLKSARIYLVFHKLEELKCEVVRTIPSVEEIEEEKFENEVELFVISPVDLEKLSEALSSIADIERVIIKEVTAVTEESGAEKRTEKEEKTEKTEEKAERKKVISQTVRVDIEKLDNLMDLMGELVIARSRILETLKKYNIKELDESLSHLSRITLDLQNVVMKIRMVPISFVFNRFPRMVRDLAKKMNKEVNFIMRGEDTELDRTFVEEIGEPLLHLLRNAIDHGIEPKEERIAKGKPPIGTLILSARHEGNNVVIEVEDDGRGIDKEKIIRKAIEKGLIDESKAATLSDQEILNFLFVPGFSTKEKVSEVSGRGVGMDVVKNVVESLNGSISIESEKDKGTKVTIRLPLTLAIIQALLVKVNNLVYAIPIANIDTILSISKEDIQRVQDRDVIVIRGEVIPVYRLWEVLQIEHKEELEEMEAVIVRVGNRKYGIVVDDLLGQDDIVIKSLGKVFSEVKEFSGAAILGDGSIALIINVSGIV
# [4] = target: T2, TmCheA dimer (full-length T. maritima CheA); experiment: Competition binding between ATP and TNP-ATP for TmCheA binding sites; conditions: 4 °C, Mg2+
# Method in brief: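 Competition titrations at 4 °C: TNP-ATP aliquots added to stirred full-length TmCheA (0.6 μM dimer) in TnM buffer (25 mM Tris, 0.5 mM EDTA, 10% glycerol, 25 mM NaCl, 50 mM K-glutamate, 20 mM MgCl2) containing 0, 2.34, 5.9, 11.9 or 23.4 mM ATP. Emission spectra (four-scan averages), background-corrected by mock titrations. At least two independent experiments averaged.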
# [5] = target: TmP4; conditions: read-out: Kd^ATP for TmP4; chromatographic approach; ref [2]; cited from earlier work
# [6] = without versus with 20 mM MgCl2
Structure (SMILES),Kd [1],IMFC (integrated molar fluorescence coefficient) of the TmP4 · TNP-ATP complex [2],"IMFC of T.AA.T complex ([3]; 20 mM MgCl2, 0.6 μM TmCheA dimer, two-site model)","IMFC of T.AA complex (IMFC site 1) ([3]; 20 mM MgCl2, TmCheA titrated with excess TNP nucleotide)","IMFC site 2 (second, low-affinity site) ([3]; Mg2+)","IMFC of T.AA complex from reverse stoichiometry titration ([3]; Mg2+, TmCheA added to 0.28 μM TNP-ATP)","IMFC of T.AA complex, absence of Mg2+ ([3]; no MgCl2, 20 mM Na2EDTA)","IMFC of T.AA.T complex, absence of Mg2+ ([3]; no MgCl2, 20 mM Na2EDTA)","Decrease of site 2 affinity in the absence of Mg2+ [3, 6]","Effect of Mg2+ removal on site 1 binding [3, 6]","Kd ([3]; Kd1^TNP (high-affinity site 1 of TmCheA dimer), Mg2+, forward and reverse titrations at low protein and ligand concentrations (0.002–0.003 μM))","Kd ([3]; Kd1^TNP, titration of CheA with excess TNP-ATP, Mg2+, 0.003 μM TmCheA dimer, one-site binding model)","Kd ([3]; Kd1^TNP, titration of TNP-ATP with excess TmCheA, Mg2+, 0.002 μM TNP-ATP, one-site binding model)","Binding stoichiometry of high-affinity TNP-ATP binding to TmCheA dimer ([3]; reverse titration, 0.28 μM TNP-ATP, Mg2+)",Kd2^ATP/Kd1^ATP (affinity difference between the two sites) [4],"Kd ([4]; read-out: Kd1^ATP (high-affinity site of TmCheA dimer), effect of competitor ATP on apparent Kd1^TNP)",Kd [5]
"Nc1ncnc2c1ncn2[C@@H]1O[C@H](COP(=O)(O)OP(=O)(O)OP(=O)(O)O)[C@H]2OC3(O[C@H]21)C([N+](=O)[O-])=CC(=[N+]([O-])[O-])C=C3[N+](=O)[O-] (some centres unmarked) [TNP-ATP, 2′(3′)-O-(2,4,6-trinitrophenyl)adenosine 5′-triphosphate]",≤ 10 nM,1.9 × 10^6 cps/μM,9.5 × 10^6 cps/μM,2.0 × 10^6 cps/μM,7.5 × 10^6 cps/μM,~2× 10^6 cps/μM and 2.0 × 10^6 cps/μM,2.4 × 10^6 cps/μM,8.9 × 10^6 cps/μM,5 fold,insensitive to the presence or absence of Mg^2+,~1.6 nM and 1.6 nM,1.8 nM,1.4 nM,each TmCheA dimer can bind one molecule of TNP-ATP with high affinity; also recorded: one TNP-ATP per CheA dimer,–,–,–
Nc1ncnc2c1ncn2[C@@H]1O[C@H](COP(=O)(O)OP(=O)(O)OP(=O)(O)O)[C@@H](O)[C@H]1O [ATP],–,–,–,–,–,–,–,–,–,–,–,–,–,–,~10^3 fold,~6000 nM and 6000 nM,15000 nM

# Reference: publication PMC2811258 (Biochemistry, 2009)
